Laboratory results published in publication PMC6036231 (Journal of immunology (Baltimore, Md. : 1950), 2018).
Blank lines part the entries; values can stand above or below the molecule they belong to.

What was measured:
human GPR35a [1] = target: T1, human GPR35a (Homo sapiens, UniProt Q9HC97); assay: Inositol phosphate assay, GPR35a with Gq-G13 chimera; type: cell-based; settings: 30 minutes
human GPR35a [2] = target: T1, human GPR35a; assay: Inositol phosphate assay, GPR35a with Gq-Gi1/2 chimera; type: cell-based; settings: 30 minutes
GPR35b = GPR35b (Homo sapiens, UniProt Q9HC97); assay: Inositol phosphate assay, GPR35b with Gq-Gi1/2 chimera; type: cell-based; settings: 30 minutes
3xHA-GPR35 = 3xHA-GPR35 (Homo sapiens, UniProt Q9HC97); assay: GPR35 endocytosis assay, L1.2 clone 23; type: cell-based; settings: 37°C, 15 minutes
Summary of the method: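 L1.2 clone stably expressing N-terminal 3xHA-GPR35 (G418 1 mg/ml selection, limiting-dilution cloning), 2 x 10^6 cells/ml in RPMI/0.1% BSA. Mixed with equal volume of buffer holding agonist (20, 10 or 2 µM reference agonist; 2 µM chemokine) or DMSO vehicle. Incubated 15 min at 4°C (basal) and 37°C (endocytosis). Surface receptor by flow cytometry: anti-HA (10 µg/ml), FITC secondary, TO-PRO3.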

THP-1 cells = assay: Real-time chemotaxis; type: cell-based, human; settings: resting THP-1
Summary of the method: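 Resting THP-1 cells kept at 0.5 x 10^6/ml in supplemented RPMI 1640 with 10% FBS at 37°C, 5% CO2. TAXIScan: 1 h migration at 37°C along gradients from 1 µl of 1 µM or 10 µM chemokine (1 µM CCL2 reference); no-stimulus basal. Frames every minute; manual tracking. FMI = y-axis distance/accumulated distance. Pooled from 3 experiments, 3 movies per condition.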

PGE2-treated THP-1 cells = assay: Real-time chemotaxis; type: cell-based, human
Summary of the method: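 THP-1 cultured overnight with PGE2. Where stated, pre-incubated 15 min at room temperature with DMSO or 1 µM final antagonist. TAXIScan: 1 h migration at 37°C along gradients from 1 µl of 1 or 10 µM chemokine (1 µM CCL2 reference; no-stimulus basal). Frames every minute; cells tracked manually. FMI = y-axis distance/accumulated distance. Triplicate or quadruplicate runs per stimulus.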

primary human monocytes = assay: Real-time chemotaxis; type: cell-based; settings: 1 μM ML145
Summary of the method: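 Monocytes isolated from healthy donor blood by negative selection (RosetteSep). Pre-incubated 15 min at room temperature in buffer with DMSO vehicle or 1 µM final antagonist. TAXIScan: 1 h migration at 37°C along gradients formed by 1 µl chemokine; no-stimulus basal. Images every minute; individual cells tracked manually; FMI parallel to gradient calculated per cell.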

mouse GPR35 = mouse GPR35 (Mus musculus, UniProt Q9ES90); assay: BRET β-arrestin-2 recruitment assay, HEK293T cells, mouse GPR35; type: cell-based
Summary of the method: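 HEK293T cells transiently transfected with polyethylenimine to co-express mouse GPR35 and β-arrestin-2, used 48 h after transfection. β-arrestin-2 recruitment read by bioluminescence resonance energy transfer.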

rat GPR35 = rat GPR35 (Rattus norvegicus, UniProt Q33BM1); assay: BRET β-arrestin-2 recruitment assay, HEK293T cells, rat GPR35; type: cell-based
[3] = target: T2, recombinant human chymase (Homo sapiens, UniProt P23946); assay: Chemokine digestion with chymase, SDS-PAGE; type: biochemical; settings: 18hr incubation, 37°C
T2 sequence (P23946 22-247): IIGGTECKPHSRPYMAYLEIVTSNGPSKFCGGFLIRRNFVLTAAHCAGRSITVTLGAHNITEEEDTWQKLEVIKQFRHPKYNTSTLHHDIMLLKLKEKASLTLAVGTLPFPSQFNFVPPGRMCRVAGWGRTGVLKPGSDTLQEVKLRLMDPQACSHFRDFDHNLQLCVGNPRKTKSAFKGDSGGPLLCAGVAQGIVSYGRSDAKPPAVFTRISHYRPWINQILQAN
Summary of the method: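 20 µg chemokine in 100 mM Tris-HCl pH 7.8, 10 mM CaCl2, split; one half given 0.1-0.4 µg chymase; both 18 h at 37°C. Samples in Tris-glycine SDS buffer heated 95°C 10 min, run on 4-12% Bis-Tris gels at 150 V for 50 min. Fixed in 25% isopropanol/10% acetic acid, stained with 0.25% Coomassie G-250 2 h, destained overnight; n=3.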

CCR1 = target: T3, CCR1 (Homo sapiens, UniProt P32246); assay: Boyden chamber chemotaxis, CCR1 transfectants; type: cell-based; settings: cleaved versus uncleaved chemokine
T3 sequence (P32246 1-355): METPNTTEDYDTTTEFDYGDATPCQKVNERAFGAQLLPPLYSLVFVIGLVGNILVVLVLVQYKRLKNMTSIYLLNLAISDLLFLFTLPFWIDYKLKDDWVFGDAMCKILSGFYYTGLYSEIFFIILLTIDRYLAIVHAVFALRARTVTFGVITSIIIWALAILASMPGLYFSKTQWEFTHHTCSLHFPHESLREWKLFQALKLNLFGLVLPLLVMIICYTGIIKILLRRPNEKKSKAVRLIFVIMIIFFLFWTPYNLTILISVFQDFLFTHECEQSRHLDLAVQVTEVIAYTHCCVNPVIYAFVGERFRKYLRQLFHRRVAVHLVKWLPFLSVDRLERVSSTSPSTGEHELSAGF
Summary of the method: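 Chemokine digested for 18 h at 37°C with 0.1-0.4 µg recombinant human chymase in 100 mM Tris-HCl (pH 7.8), 10 mM CaCl2; undigested half incubated alongside. Cleaved and uncleaved forms tested on CCR1 transfectants in 96-well Boyden chambers: 5 h migration, 37°C, 5% CO2. Migrated cells quantified by ATP luminescence (Cell Titer-Glo); chemotactic index = response/buffer-alone basal; n=3.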

Sequence of 3xHA-GPR35 (Q9HC97 whole entry): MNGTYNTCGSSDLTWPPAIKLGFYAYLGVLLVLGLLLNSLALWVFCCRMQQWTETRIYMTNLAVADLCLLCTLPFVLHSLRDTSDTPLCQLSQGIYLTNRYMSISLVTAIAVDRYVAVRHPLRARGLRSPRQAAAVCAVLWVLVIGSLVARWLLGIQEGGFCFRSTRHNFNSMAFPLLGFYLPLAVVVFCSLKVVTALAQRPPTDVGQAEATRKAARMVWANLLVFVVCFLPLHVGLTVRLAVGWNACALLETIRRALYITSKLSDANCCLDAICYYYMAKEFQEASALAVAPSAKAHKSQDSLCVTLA
T1 sequence (Q9HC97 whole entry): as above
Sequence of rat GPR35 (Q33BM1 1-306): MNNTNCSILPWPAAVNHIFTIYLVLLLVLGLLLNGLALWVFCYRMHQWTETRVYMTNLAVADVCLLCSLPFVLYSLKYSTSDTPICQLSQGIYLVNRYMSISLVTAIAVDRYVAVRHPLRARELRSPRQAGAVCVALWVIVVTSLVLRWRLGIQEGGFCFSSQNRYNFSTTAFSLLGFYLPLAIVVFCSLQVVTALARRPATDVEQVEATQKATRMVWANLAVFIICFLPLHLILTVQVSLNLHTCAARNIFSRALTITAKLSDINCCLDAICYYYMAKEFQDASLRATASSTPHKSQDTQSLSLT
Sequence of GPR35b (Q9HC97 1-340 isoform Q9HC97-2): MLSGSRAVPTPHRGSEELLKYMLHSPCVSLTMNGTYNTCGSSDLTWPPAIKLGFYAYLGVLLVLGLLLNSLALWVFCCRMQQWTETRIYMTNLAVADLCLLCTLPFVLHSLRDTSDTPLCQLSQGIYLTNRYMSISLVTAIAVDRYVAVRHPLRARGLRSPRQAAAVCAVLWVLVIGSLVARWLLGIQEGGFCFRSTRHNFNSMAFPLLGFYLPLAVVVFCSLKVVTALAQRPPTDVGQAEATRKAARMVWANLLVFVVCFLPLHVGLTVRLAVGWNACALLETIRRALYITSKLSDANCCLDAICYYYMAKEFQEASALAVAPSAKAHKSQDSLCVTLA
Sequence of mouse GPR35 (Q9ES90 whole entry): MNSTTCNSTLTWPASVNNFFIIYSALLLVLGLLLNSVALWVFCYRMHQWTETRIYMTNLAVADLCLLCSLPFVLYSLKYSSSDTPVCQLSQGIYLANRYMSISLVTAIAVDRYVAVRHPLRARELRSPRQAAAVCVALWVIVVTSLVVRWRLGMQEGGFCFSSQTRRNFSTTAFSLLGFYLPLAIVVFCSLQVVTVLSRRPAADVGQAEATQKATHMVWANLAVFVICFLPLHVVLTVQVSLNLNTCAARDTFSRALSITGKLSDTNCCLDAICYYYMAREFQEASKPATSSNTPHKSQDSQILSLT

Molecule: N#Cc1cc(NC(=O)C(=O)O)c(Cl)c(NC(=O)C(=O)O)c1 [lodoxamide]
pEC50, inositol phosphate production (human GPR35a [1]): 9.13 +/- 0.24 | pEC50, inositol phosphate production (human GPR35a [2]): 8.64 +/- 0.08 | pEC50, inositol phosphate production (GPR35b): 9.05 +/- 0.07 | endocytosis of GPR35 (3xHA-GPR35; 1 μM and 10μM): Significant endocytosis | endocytosis of GPR35, direct comparison (3xHA-GPR35; 1 μM): significant endocytosis

Molecule: CCL2: chemokine purchased from Peprotech EC
forward migration index (FMI‖) versus basal (THP-1 cells; 1μM): significant response | cell migration versus basal (THP-1 cells; gradient from 1μl of 1μM, 1 hour): many more cells were observed to migrate | forward migration index (FMI‖) versus basal (PGE2-treated THP-1 cells; 1μM, PGE2-treated THP-1): significantly greater than the basal response | increase in the number of migrating cells versus basal (PGE2-treated THP-1 cells; 1μM, PGE2-treated THP-1): 6 fold

Molecule: CC(/C=C1\SC(=S)N(CCCC(=O)Nc2ccc(C(=O)O)c(O)c2)C1=O)=C\c1ccccc1 [ML145]
effect of pre-exposure on response of cells to 1μM CXCL17 (PGE2-treated THP-1 cells; 1 μM ML145, 15 minutes pre-incubation): no inhibitory effect | effect of pre-treatment on monocyte migration to CXCL17 (primary human monocytes): unaffected

Now from value to molecule:

EC50 (mouse GPR35): 1050 nM | EC50 (rat GPR35): 91.2 nM
Molecule: CCCOc1ccccc1-c1nc2nn[nH]c2c(=O)[nH]1 [zaprinast]

cleavage by chymase [3]: cleaved | effect of chymase cleavage on chemotactic potency (CCR1): increased potency
B1: CCL23: CC-chemokine with extended N-terminus, purchased from Peprotech EC (protein, UniProt P55773 22-120, looked up)
C-C motif chemokine 23: RVTKDAETEFMMSKLPLENPVLLDRFHATSADCCISYTPRSIPCSLLESYFETNSECSKPGVIFLTKKGRRFCANPSDKQVQVCMRMLKLDTRIKTRKN

cleavage by chymase [3]: cleaved | effect of chymase cleavage on chemotactic potency (CCR1): increased potency
B2: CCL15: CC-chemokine with extended N-terminus, purchased from Peprotech EC (protein, UniProt Q16663 22-113, looked up)
C-C motif chemokine 15: QFTNDAETELMMSKLPLENPVVLNSFHFAADCCTSYISQSIPCSLMKSYFETSSECSKPGVIFLTKKGRQVCAKPSGPGVQDCMKKLKPYSI
